Assay [1] deals with C-X-C chemokine receptor type 4 (Homo sapiens, UniProt P61073). Kind of assay: Inhibition of [125I]SDF-1alpha binding to CXCR4 (unknown origin) expressed in HEK293 cell membranes incubated for 1 hr by radioligand displacement assay.
Assay [2] addresses T1, Atypical chemokine receptor 3 (Homo sapiens, UniProt P25106). Description: Inhibition of [125I]SDF-1alpha binding to CXCR7 (unknown origin) expressed in CHO cell membranes incubated for 1 hr by radioligand displacement assay. The method in brief:
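Scintillation proximity binding: receptor membranes (10−20 µg/well) on WGA beads (0.25 mg/well) incubated with peptide and [125I]-SDF-1α (0.20 nM for CXCR4, 0.25 nM for CXCR7). Room temperature, 1 h. Bound radioactivity counted 1 min/well. IC50 taken from inhibition of tracer binding.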

Assay [3] concerns the target T1, Atypical chemokine receptor 3. Description: Agonist activity at CXCR7 (unknown origin) expressed in HEK293E cells co-transfected with receptor-eYFP construct and beta-arrestin2-Rluc assessed as induction of receptor-mediated beta-arrestin recruitment by BRET assay. It counts as cell-based. The method, boiled down: (§1)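 Transient co-transfection of HEK293E cells with 1 µg receptor-eYFP plus 0.05 µg β-arrestin2-Rluc, made up to 2 µg/well with empty vector. Cells cultured overnight, seeded on poly(D-lysine) plates and grown 24 h more. Ligand added in BRET buffer (PBS, 0.5 mM MgCl2, 0.01% BSA), 5 min at 37 °C, then coelenterazine h 5 µM final. Read 30 min after ligand addition. Net BRET = YFP (510–550 nm)/Rluc (460–500 nm) minus Rluc-only background.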

The target in assay [4] is Atypical chemokine receptor 3 (Homo sapiens, UniProt P25106, S198R). Kind of assay: Agonist activity at CXCR7 S198R mutant (unknown origin) expressed in HEK293E cells co-transfected with receptor-eYFP construct and beta-arrestin2-Rluc assessed as induction of receptor-mediated beta-arrestin recruitment by BRET assay. It counts as cell-based. The method in brief:
as §1

For assay [5], the target named is T1, Atypical chemokine receptor 3. Description: Agonist activity at wild type CXCR7 (unknown origin) expressed in HEK293E cells co-transfected with receptor-eYFP construct and beta-arrestin2-Rluc assessed as induction of receptor-mediated beta-arrestin recruitment by BRET assay. It is filed as cell-based. The method, boiled down:
as §1

For assay [6], the target named is Atypical chemokine receptor 3 (Homo sapiens, UniProt P25106, D179N). Kind of assay: Agonist activity at CXCR7 D179N mutant (unknown origin) expressed in HEK293E cells co-transfected with receptor-eYFP construct and beta-arrestin2-Rluc assessed as induction of receptor-mediated beta-arrestin recruitment by BRET assay. It counts as cell-based. The method in brief:
as §1

Assay [7] has as its target Atypical chemokine receptor 3 (Homo sapiens, UniProt P25106, D275N). Kind of assay: Agonist activity at CXCR7 D275N mutant (unknown origin) expressed in HEK293E cells co-transfected with receptor-eYFP construct and beta-arrestin2-Rluc assessed as induction of receptor-mediated beta-arrestin recruitment by BRET assay. It is filed as cell-based. The method, boiled down:
as §1

Where a SMILES comes first, the peptide text is derived from it. [ ]: non-standard residue; d: D form. 2Nal = N[C@@H](Cc1ccc2ccccc2c1)C(=O)O; Pip = O=C(O)[C@@H]1CCCCN1; dPip = O=C(O)[C@H]1CCCCN1; βAla = NCCC(=O)O

From ChEMBL document CHEMBL3580653, “Development of novel CXC chemokine receptor 7 (CXCR7) ligands: selectivity switch from CXCR4 antagonists with a cyclic pentapeptide scaffold” (J Med Chem, 2015) come the findings set out here.

Chain of Atypical chemokine receptor 3 (Homo sapiens, UniProt P25106, D179N) (P25106 whole entry D179N): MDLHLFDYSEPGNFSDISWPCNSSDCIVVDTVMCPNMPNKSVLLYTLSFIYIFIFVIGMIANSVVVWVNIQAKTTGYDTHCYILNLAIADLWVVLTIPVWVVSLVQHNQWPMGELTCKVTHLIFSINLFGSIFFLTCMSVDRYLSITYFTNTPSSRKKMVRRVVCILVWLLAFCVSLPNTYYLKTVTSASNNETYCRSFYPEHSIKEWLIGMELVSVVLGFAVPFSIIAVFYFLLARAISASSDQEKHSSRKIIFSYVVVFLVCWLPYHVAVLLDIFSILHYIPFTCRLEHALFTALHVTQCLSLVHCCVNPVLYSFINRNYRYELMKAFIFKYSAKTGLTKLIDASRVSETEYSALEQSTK
T1 sequence (P25106 whole entry): as the sequence (P25106 whole entry D179N) above, with N179D counted along it
Chain of C-X-C chemokine receptor type 4 (P61073 whole entry): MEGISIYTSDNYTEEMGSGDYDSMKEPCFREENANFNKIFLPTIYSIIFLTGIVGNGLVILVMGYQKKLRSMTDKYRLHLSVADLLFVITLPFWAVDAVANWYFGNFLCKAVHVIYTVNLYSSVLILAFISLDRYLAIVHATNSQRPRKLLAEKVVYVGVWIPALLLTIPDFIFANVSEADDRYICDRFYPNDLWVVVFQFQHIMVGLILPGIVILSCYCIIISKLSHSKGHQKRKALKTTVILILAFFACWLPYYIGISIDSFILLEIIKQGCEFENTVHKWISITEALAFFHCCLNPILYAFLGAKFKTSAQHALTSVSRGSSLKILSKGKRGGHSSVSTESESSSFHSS
Chain of Atypical chemokine receptor 3 (Homo sapiens, UniProt P25106, S198R) (P25106 whole entry S198R): as the sequence (P25106 whole entry D179N) above, with N179D, S198R counted along it
Chain of Atypical chemokine receptor 3 (Homo sapiens, UniProt P25106, D275N) (P25106 whole entry D275N): as the sequence (P25106 whole entry D179N) above, with N179D, D275N counted along it

As for `N=C(N)NCCC[C@@H]1NC(=O)[C@H](CCCNC(=N)N)NC(=O)[C@@H](Cc2ccc(O)cc2)NC(=O)[C@@H]2CCCN2C(=O)[C@@H](Cc2ccc3ccccc3c2)NC1=O`, the IC50 in assay [1] and in assay [2] was greater than 30 µM each time.
Turning to `N=C(N)NCCC[C@@H]1NC(=O)[C@H](CCCNC(=N)N)NC(=O)[C@@H](Cc2ccc(O)cc2)NC(=O)[C@@H]2CCCCN2C(=O)[C@H](Cc2ccc3ccccc3c2)NC1=O` (cyclo([2Nal][Pip][dY]RR)), the figures for the half-inhibitory concentration (IC50) in assay [1] and in assay [2] were greater than 30 µM and 13 µM, respectively.
Taken in the same sequence, the figures for `N=C(N)NCCC[C@@H]1NC(=O)[C@@H](CCCNC(=N)N)NC(=O)[C@@H](Cc2ccc(O)cc2)NC(=O)[C@@H]2CCCN2C(=O)[C@H](Cc2ccc3ccccc3c2)NC1=O` were greater than 30 µM and 4.6 µM.
Taken in the same sequence, the figures for `CN1C(=O)[C@H](CCCNC(=N)N)NC(=O)[C@H](CCCNC(=N)N)NC(=O)[C@@H](Cc2ccc(O)cc2)NC(=O)[C@@H]2CCCN2C(=O)[C@@H]1Cc1ccc2ccccc2c1` were greater than 30 µM and 3.4 µM.
`C[C@@H]1NC(=O)[C@H](CCCNC(=N)N)N(C)C(=O)[C@H](CCCNC(=N)N)NC(=O)[C@@H](Cc2ccc(O)cc2)NC(=O)[C@@H]2CCCN2C1=O`: the IC50 in assay [1] and in assay [2] was greater than 30 µM each time.
With `N=C(N)NCCC[C@@H]1NC(=O)[C@H](CCCNC(=N)N)NC(=O)[C@@H](Cc2ccc(O)cc2)NC(=O)CCNC(=O)[C@H](Cc2ccc3ccccc3c2)NC1=O` (cyclo([2Nal][βAla][dY]RR)), the IC50 in assay [1] was 6 µM; in assay [2] it was greater than 30 µM.
The corresponding values for `C[C@H]1NC(=O)[C@@H]2CCCN2C(=O)[C@H](Cc2ccc3ccccc3c2)NC(=O)[C@H](CCCNC(=N)N)N(C)C(=O)[C@H](CCCNC(=N)N)NC1=O` are greater than 30 µM and greater than 30 µM.
Taken in the same sequence, the figures for `C[C@H]1C(=O)N[C@@H](Cc2ccc3ccccc3c2)C(=O)N2CCC[C@H]2C(=O)N[C@H](Cc2ccc(O)cc2)C(=O)N[C@@H](CCCNC(=N)N)C(=O)N1C` were greater than 30 µM and 11 µM.
As to `CN1C(=O)[C@@H]2CCCN2C(=O)[C@H](Cc2ccc3ccccc3c2)NC(=O)[C@H](CCCNC(=N)N)NC(=O)[C@H](CCCNC(=N)N)NC(=O)[C@H]1Cc1ccc(O)cc1`, the IC50 was greater than 30 µM in assay [1] and 18 µM in assay [2].
Take `CN1C(=O)[C@@H](Cc2ccc(O)cc2)NC(=O)[C@@H]2CCCN2C(=O)[C@H](Cc2ccc3ccccc3c2)NC(=O)[C@H](CCCNC(=N)N)NC(=O)[C@@H]1CCCNC(=N)N`: the IC50 is greater than 30 µM in assay [1] and 2.4 µM in assay [2].
Regarding `N=C(N)NCCC[C@@H]1NC(=O)[C@H](CCCNC(=N)N)NC(=O)[C@@H](Cc2ccc(O)cc2)NC(=O)[C@H]2CCCCN2C(=O)[C@H](Cc2ccc3ccccc3c2)NC1=O` (cyclo([2Nal][dPip][dY]RR)), the IC50 in assay [1] and in assay [2] was greater than 30 µM throughout.
As for `CN1C(=O)[C@@H]2CCCN2C(=O)[C@H](Cc2ccc3ccccc3c2)NC(=O)[C@H](CCCNC(=N)N)NC(=O)[C@H](CCCNC(=N)N)NC(=O)[C@@H]1Cc1ccc(O)cc1`, the IC50 in assay [1] is greater than 30 µM; in assay [2], 23 µM.
As to `CC[C@H](C)[C@@H]1NC(=O)[C@H]([C@@H](C)O)NC(=O)[C@H]2CCCN2C(=O)[C@H](Cc2ccc3ccccc3c2)NC(=O)[C@H](CCCNC(=N)N)NC(=O)[C@@H](CCCNC(=N)N)NC1=O` (cyclo([2Nal][dP]TI[dR]R)), the EC50 in assay [3] (read-out: EC50) was 0.036 µM; in assay [3] (read-out: pEC50 (converted)) it was 0.0316 µM. This compound also registered a concentration for half-maximal inhibition (IC50) in assay [2] of 1.7 µM.
Take `N=C(N)NCCC[C@@H]1NC(=O)[C@@H](Cc2ccc(O)cc2)NC(=O)[C@@H]2CCCN2C(=O)[C@H](Cc2ccc3ccccc3c2)NC(=O)[C@@H](CCCNC(=N)N)NC1=O`: the IC50 in assay [1] and in assay [2] was greater than 30 µM each time.
Consider `N=C(N)NCCC[C@@H]1NC(=O)[C@H](CCCNC(=N)N)NC(=O)[C@@H](Cc2ccc(O)cc2)NC(=O)CNC(=O)[C@H](Cc2ccc3ccccc3c2)NC1=O`, for which the EC50 was 2.4 µM in assay [3] (read-out: EC50) and 2 µM in assay [3] (read-out: pEC50 (converted)). In assay [2], this compound had an IC50 greater than 30 µM.
For the compound `C[C@H]1NC(=O)[C@H](Cc2ccc3ccccc3c2)NC(=O)[C@H](CCCNC(=N)N)NC(=O)[C@H](CCCNC(=N)N)NC(=O)[C@@H](Cc2ccc(O)cc2)NC1=O` (cyclo([dY]RR[2Nal][dA])), the IC50 was 2.2 µM in assay [1] and greater than 30 µM in assay [2].
For `C[C@H]1C(=O)N[C@H](Cc2ccc(O)cc2)C(=O)N[C@@H](CCCNC(=N)N)C(=O)N[C@@H](CCCNC(=N)N)C(=O)N[C@@H](Cc2ccc3ccccc3c2)C(=O)N1C`, the IC50 was greater than 30 µM in assay [1] and 15 µM in assay [2].
Take `CN1C(=O)[C@H](CCCNC(=N)N)NC(=O)[C@H](CCCNC(=N)N)NC(=O)[C@@H](Cc2ccc(O)cc2)NC(=O)[C@@H]2CCCN2C(=O)[C@H]1Cc1ccc2ccccc2c1`: the IC50 in assay [1] and in assay [2] was greater than 30 µM in each case.
On to `CN1C(=O)[C@H](CCCNC(=N)N)NC(=O)[C@@H](Cc2ccc(O)cc2)NC(=O)[C@@H]2CCCN2C(=O)[C@H](Cc2ccc3ccccc3c2)NC(=O)[C@H]1CCCNC(=N)N`, for which the results for the IC50 in assay [1] and in assay [2] were greater than 30 µM and 4.6 µM, respectively.
As to `N=C(N)NCCC[C@@H]1NC(=O)[C@H](CCCNC(=N)N)NC(=O)[C@@H](Cc2ccc(O)cc2)NC(=O)[C@H]2CCCN2C(=O)[C@H](Cc2ccc3ccccc3c2)NC1=O`, the IC50 in assay [1] and in assay [2] was greater than 30 µM each time.
With `N=C(N)NCCC[C@@H]1NC(=O)[C@H](Cc2ccc(O)cc2)NC(=O)[C@@H]2CCCN2C(=O)[C@H](Cc2ccc3ccccc3c2)NC(=O)[C@H](CCCNC(=N)N)NC1=O`, the IC50 in assay [1] and in assay [2] was greater than 30 µM in each case.
Turning to `CN1C(=O)[C@@H](Cc2ccc(O)cc2)NC(=O)[C@@H]2CCCN2C(=O)[C@H](Cc2ccc3ccccc3c2)NC(=O)[C@H](CCCNC(=N)N)NC(=O)[C@H]1CCCNC(=N)N`, the IC50 was greater than 30 µM in assay [1] and 13 µM in assay [2].
Taken in the same sequence, the figures for `C[C@@H]1C(=O)N[C@H](Cc2ccc(O)cc2)C(=O)N[C@@H](CCCNC(=N)N)C(=O)N[C@@H](CCCNC(=N)N)C(=O)N[C@@H](Cc2ccc3ccccc3c2)C(=O)N1C` were 4.6 µM and greater than 30 µM.
Taken in the same sequence, the figures for `C[C@@H]1NC(=O)[C@H](Cc2ccc3ccccc3c2)NC(=O)[C@H](CCCNC(=N)N)NC(=O)[C@H](CCCNC(=N)N)NC(=O)[C@@H](Cc2ccc(O)cc2)NC1=O` (cyclo([2Nal]A[dY]RR)) were 23 µM and 18 µM.
Turning to `N=C(N)NCCC[C@@H]1NC(=O)[C@H](CCCNC(=N)N)NC(=O)[C@@H](Cc2ccc(O)cc2)NC(=O)[C@@H]2CCCN2C(=O)[C@H](Cc2ccc3ccccc3c2)NC1=O`, the EC50 was 0.36 µM in assay [4]; 0.19 µM in assay [5] (read-out: EC50); 0.126 µM in assay [5] (read-out: pEC50 (converted)); 0.074 µM in assay [3] (read-out: EC50); 3.5 µM in assay [6] (read-out: EC50); 3.98 µM in assay [6] (read-out: pEC50 (converted)). The EC50 in assay [7] is 1.5 µM. For the same compound, the values for the IC50 in assay [1] and in assay [2] were greater than 30 µM and 1.5 µM, respectively.
Turning to `C[C@@H]1NC(=O)[C@@H](Cc2ccc(O)cc2)NC(=O)[C@@H]2CCCN2C(=O)[C@H](Cc2ccc3ccccc3c2)NC(=O)[C@H](CCCNC(=N)N)N(C)C1=O`, the IC50 in assay [1] is greater than 30 µM; in assay [2] it was 16 µM.
As for `CN1C(=O)[C@H](CCCNC(=N)N)NC(=O)[C@@H](Cc2ccc(O)cc2)NC(=O)[C@@H]2CCCN2C(=O)[C@H](Cc2ccc3ccccc3c2)NC(=O)[C@@H]1CCCNC(=N)N`, the EC50 was 0.36 µM in assay [4]; 0.24 µM in assay [5] (read-out: EC50); 0.158 µM in assay [5] (read-out: pEC50 (converted)); 0.095 µM in assay [3] (read-out: EC50); 2 µM in assay [6] (read-out: EC50); 0.65 µM in assay [7]. Moreover, the IC50 is greater than 30 µM in assay [1] and 0.8 µM in assay [2].
